Screens: PubChem BioAssay, The Scripps Research Institute Molecular Screening Center
Sampled rows, rich in hits. Any-hit rate of the full collection: about 2.2%.
NR2F2 inh: inhibitors of human COUP-TFII (NR2F2) | P24468 | hit rate 0.7% among 370,000 | HEK293T NGFI-A luciferase reporter, luminescence | AID 686940 | inhibition, % at 8.6 µM;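 active = inhibition above a per-plate cutoff, mean inhibition of test wells between control levels plus 3 SD, cut at about 38% in these data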;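 also: cells cotransfected with COUP-TFII expression vector driving the NGFI-A reporter; 0% = median of COUP-TF2 test wells and 100% = reporter-only cells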
NR2E3 ag-1: activates human photoreceptor nuclear receptor NR2E3; hit rate 0.12% among 320,000; GST-NR2E3/biotin-RetCOR TR-FRET, 1536-well; inhibition of corepressor binding, % at 4.78 µM;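 active = percent inhibition above the cutoff of mean plus 3 SD of all tested compounds, set per screening campaign, cut at about 20% in these data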;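 also: 0% = DMSO wells and 100% = biotin wells as full block of FRET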
Target sequence (Q9Y5X4 whole entry, looked up): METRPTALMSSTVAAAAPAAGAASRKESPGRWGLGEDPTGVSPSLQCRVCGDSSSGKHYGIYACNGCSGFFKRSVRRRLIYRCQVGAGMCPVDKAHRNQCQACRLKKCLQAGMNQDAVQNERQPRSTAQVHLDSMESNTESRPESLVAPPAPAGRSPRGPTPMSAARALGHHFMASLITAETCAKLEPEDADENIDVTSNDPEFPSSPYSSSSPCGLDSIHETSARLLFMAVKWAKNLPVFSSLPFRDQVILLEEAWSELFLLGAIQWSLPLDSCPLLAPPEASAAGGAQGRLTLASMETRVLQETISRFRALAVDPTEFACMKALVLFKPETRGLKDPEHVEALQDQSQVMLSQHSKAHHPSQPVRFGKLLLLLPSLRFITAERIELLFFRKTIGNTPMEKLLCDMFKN
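Material: NR2E3–RetCOR corepressor complex / Amount: 1.35 nM GST-NR2E3 / Medium: Tris pH 7.5 / Compound: single nominal compound dose of 4.8 µM / Incubation: 5 h at 4 °C / Technique: TR-FRET, Eu(K)-anti-GST donor, streptavidin-D2 acceptor, ex 340, em 617/671 nm / Read-out basis: percent loss of FRET ratio relative to control wells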
SMARCA2 act: activators of SMARCA2 function; MG213 cells, MMTV-luciferase reporter, dexamethasone, overnight; activation, % at 9.1 µM; hit rate 1% among 370,000; in the data active = activation above about 7.8%;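 also: 0% = vehicle wells and 100% = reference activator wells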
NR2E3 ag-2: human photoreceptor-specific nuclear receptor agonism; Q9Y5X4; CHO-S Gal4-NCOR/VP16-NR2E3 two-hybrid, luciferase; inhibition of corepressor binding, % at 3.98 µM; hit rate 0.35% among 360,000; AID 602229;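 active = inhibition above the mean of all tested compounds plus 3 SD, cut at about 70% in these data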;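 also: 0% = DMSO with NR2E3 transfected cells and 100% = cells lacking NR2E3 construct; higher means lower luciferase signal from less NR2E3 corepressor binding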
GalR3 antagonist: blocks the human galanin receptor 3; inhibition, % at 3 µM; hit rate 0.44% among 360,000; HEK293 GalR3-CNG cAMP membrane potential fluorescence; galR3 body fused to GalR1 C-terminus; O60755;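 active = inhibition above the screen-wide average plus 3 SD, cut at about 13% in these data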;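 also: forskolin and galanin both at EC90 stimulate the cells; cAMP rise reported by CNG channel membrane potential dye signal; 0% = forskolin plus galanin with DMSO and 100% = forskolin alone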
VP16 Luc counter: inhibits VP16 reporter, flagging COUP-TFII antagonist hits | hit rate 25% among 2,500 | shares compounds with NR2F2 inh | HEK293 Gal4-VP16 luciferase reporter, luminescence | inhibition, % at 8.5 µM; in the data active = inhibition above about 13%
NR2F2 inh conf: COUP-TFII (NR2F2) inhibition, confirmation assay | hit rate 45% among 2,500 | HEK293 NGFI-A luciferase reporter, luminescence | shares compounds with NR2F2 inh | inhibition, % at 8.5 µM | AID 687008;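 active = mean inhibition over three repeats above a set limit taken from the earlier primary screen, cut at about 38% in these data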;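 also: 100% = cells given the luciferase reporter alone without the COUP-TF2 vector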
An asterisk follows results filed as active; . = not tested or not shown; ! = not active in a repeat.

SMILES	NR2F2 inh	NR2E3 ag-1	SMARCA2 act	NR2E3 ag-2	GalR3 antagonist	VP16 Luc counter	NR2F2 inh conf
CCOC(=O)c1ccc(S(=O)(=O)N2CCC(C(=O)N3CCN(c4ccccc4OC)CC3)CC2)cc1	6	.	-3	14	-4	.	.
CC(C)c1cc(C(C)C)c(S(=O)(=O)N2CCCC(C(=O)NCc3cccs3)C2)c(C(C)C)c1 (stereo not drawn)	-6	.	-2	.	.	.	.
Cc1nnc(N2C(=O)C(=O)/C(=C(/O)c3ccc4c(c3)OCCO4)C2c2ccc(F)cc2)s1 (stereo not drawn)	-13	3	2	-21	1	.	.
Cc1cc(C)nc(NC(N)=NCCc2ccccc2)n1	43*	.	-4	24	-10	-12	19
COc1ccc(OC)c(NC(=O)CCC(=O)Oc2ccc(C)cc2)c1	39*	1	3	-4	-8	-6	0
Cc1cccc(NC(=O)c2cnc3sccn3c2=O)c1C	-16	.	6	-69	4	.	.
O=C(Nc1ccc2c(c1)OCO2)c1ccc(Br)c(S(=O)(=O)N2CCCC2)c1	43*	6	0	4	-4	-34	-14
FC(F)(F)c1ccc2nc(CNc3nc(N4CCOCC4)nc4c3ncn4-c3ccsc3)[nH]c2c1	69*	.	.	.	.	23*	42*
CC(C)CCNC(=O)CSc1nc2c(c(=O)[nH]1)CCC2	-3	.	.	.	.	.	.
COc1ccc(CNC(=O)C(=O)c2cn(CC(=O)N3CCOCC3)c3ccccc23)cc1	1	1	4	-21	-7	.	.
CC(C)n1nnnc1C1(C)CCCCC(=O)N1Cc1cccc(C(F)(F)F)c1 (stereo not drawn)	-7	.	6	.	.	.	.
Clc1cccc(CNc2nnnn2-c2ccccc2)c1	39*	0	-3	32	-6	2	6
CCC1CCCCN1C(=O)n1ncc(C(O)(c2ccccc2)c2ccccc2)n1 (stereo not drawn)	50*	.	.	.	.	-4	43*!
N/C(=N\OC(=O)c1ccc(=O)n(Cc2ccccc2)c1)c1ccccn1	-10	-5	2	-9	-1	.	.
Cc1c(C(=O)Nc2ccncc2)sc2nc(-c3ccccc3)cn12	52*	-4	-2	20	.	-41	12
O=C(Nc1cccc(S(=O)(=O)N2CCCCC2)c1)c1ccc2c(=O)n3c(nc2c1)CCCCC3	45*	2	-3	-3	-3	0	49*
CCOC(=O)c1cc(-c2ccc(C)cc2)n(CCC(=O)N2CCN(c3ccccn3)CC2)c1C	39*	0	-1	-16	-2	-6	8
Cc1ccc(S(=O)(=O)N2CCCc3ccccc32)cc1	14	.	-5	10	3	.	.
COc1cc(CNc2ccc(CNc3ncn[nH]3)cc2)ccc1OCC(=O)NC(C)(C)C	42*	1	-2	-4	-2	2	17
CCC(C(=O)NCc1ccccc1)n1c(CSCCOc2ccccc2)nc2ccccc21 (stereo not drawn)	58*	.	-9	.	-5	8	23
O=C(Cn1c(-c2cncs2)nc2ccccc21)N1CCCCC1	7	.	-6	.	.	.	.
COc1ccc(C)cc1Nc1n[n+](-c2ccccc2)c(-c2c(OC)ccc3ccccc23)s1	43*	-5	-7	-9	-3	2	28
CCc1c(C)nc2ncnn2c1NCCc1ccc(Cl)cc1	47*	4	-4	32	3	1	18
O=C(Nc1cccc([N+](=O)[O-])c1)NC1CCCCN(Cc2cccc(Cl)c2)C1=O (stereo not drawn)	22	.	-6	.	.	.	.
CC(C)C[C@@H]1COc2cc(F)ccc2S(=O)(=O)N1C	4	.	-2	.	.	.	.
SMILES	NR2F2 inh	NR2E3 ag-1	SMARCA2 act	NR2E3 ag-2	GalR3 antagonist	VP16 Luc counter	NR2F2 inh conf
C=CCN=c1scc(-c2ccc3c(c2)NC(=O)CO3)n1/N=C(\C)c1ccccn1	56*	.	-8	34	-5	12	63*
Cc1ccc(S(=O)(=O)NCCC2(C(C)C)CCOC(C)(C)C2)cc1 (stereo not drawn)	16	4	0	2	-3	.	.
CCCC(=O)N1CCN(c2ccc(NC(=O)c3cccs3)cc2Cl)CC1	1	2	0	-20	-6	.	.
COC(=O)[C@H](C(C)C)N(CCc1cn(CC2CCCCC2)nn1)S(=O)(=O)c1ccc(F)cc1Br	14	.	-1	.	.	.	.
CCOc1ccc(S(=O)(=O)Nc2cccnc2)cc1	-5	3	-2	8	-3	.	.
Cc1cc(Cl)ccc1OCCCC(=O)NO	52*	3	-3	-16	4	-6	47*
c1ccc(CNc2ncnc3scc(-c4cccs4)c23)nc1	60*	2	-6	20	-6	-1	31
Cc1nn(C)c(C)c1NC(=O)COc1ccc(Cl)cc1Br	51*	-4	-3	17	53*	4	50*
Cc1cccc(CCNC(=O)CSc2nc3c([nH]2)c(=O)n(C)c(=O)n3C)c1	-9	.	2	.	.	.	.
C=CCN1C(=O)[C@@H](CC(=O)NCCCN2CCCC2=O)[C@]2(C(=O)OCC)CCCCC/C=C/12	-11	.	-2	.	.	.	.
COc1ccc(OC)c(S(=O)(=O)N2CCC(C(=O)NCC3COCCO3)CC2)c1 (stereo not drawn)	-3	.	-3	.	.	.	.
Cc1cc(C)cc(C(=O)OCCN(C)C2CN(Cc3cn(Cc4ccccc4C(F)(F)F)nn3)S(=O)(=O)C2)c1 (stereo not drawn)	4	.	0	.	.	.	.
CCOC(=O)[C@]12CCCC=C1N(CCCOC)C(=O)[C@@H]2CC(=O)NCc1cccc(C(F)(F)F)c1	0	.	0	.	.	.	.
